The term IC50 denotes the midpoint of a concentration-inhibition curve.

SMILES strings stand for the structures.

One series concerns TcHK. Put plainly: Therapeutic index TI=LD50(KB)/IC50(TcHK). The settings on record: human.
The next series deals with KB. Put plainly: Cytotoxicity in human nasopharyngeal carcinoma KB cell line. The note with it: read-out: LD50 (the source's name). In kind it is functional. The gist of the method:
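Human nasopharyngeal carcinoma KB cells were exposed to bisphosphonates up to a highest tested level of 300 µg mL-1. […] The therapeutic index was KB LD50 divided by TcHK IC50.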

Another series deals with Dictyostelium discoideum. Put plainly: Cytotoxicity to Dictyostelium discoideum. In kind it is functional, organism-based.
A further series deals with T1, Hexokinase (Trypanosoma cruzi, UniProt Q8ST54).
T1 sequence (Q8ST54 whole entry): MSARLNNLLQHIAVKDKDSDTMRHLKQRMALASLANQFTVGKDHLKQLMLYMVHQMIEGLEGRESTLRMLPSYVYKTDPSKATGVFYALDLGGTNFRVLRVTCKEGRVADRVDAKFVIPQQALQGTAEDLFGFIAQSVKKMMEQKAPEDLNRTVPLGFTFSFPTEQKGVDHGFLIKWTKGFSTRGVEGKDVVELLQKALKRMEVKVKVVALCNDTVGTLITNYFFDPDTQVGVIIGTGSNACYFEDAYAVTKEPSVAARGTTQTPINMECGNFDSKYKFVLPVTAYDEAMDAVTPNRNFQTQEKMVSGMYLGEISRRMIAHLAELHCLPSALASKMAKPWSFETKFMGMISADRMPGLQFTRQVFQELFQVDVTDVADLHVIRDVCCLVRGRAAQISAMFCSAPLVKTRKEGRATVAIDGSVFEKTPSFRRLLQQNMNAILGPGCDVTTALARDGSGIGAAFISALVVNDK
The series can be described thus: Inhibitory activity against Trypanosoma cruzi hexokinase. The method in brief:
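Native glycosomal T. cruzi hexokinase, purified by a previously described procedure. Activity was followed as NADPH formation at 340 nm, coupled to D-glucose-6-phosphate dehydrogenase. Inhibition was reported as IC50.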

For a further series, the system named is Trypanosoma cruzi. The series can be described thus: Growth inhibition of Trypanosoma cruzi intracellular amastigotes. In kind it is functional, organism-based.
Where [1] appears, read: KB cells (cytotoxicity) versus TcHK enzyme.

As for `O=P(O)(O)C(Nc1cccc(CO)c1)P(=O)(O)O`, in the series on TcHK, the selectivity ratio was no less than 67. In the series on KB, the CC50 is no less than 980 µM. The IC50 is 351 µM in the series on Dictyostelium discoideum and 14.8 µM against Hexokinase.
`O=P(O)(O)C(Nc1ncccc1OCc1ccccc1)P(=O)(O)O`: in the series on KB, the CC50 is no less than 765 µM. Moreover, the IC50 in the series with Dictyostelium discoideum is 1 µM; on Hexokinase it was no less than 300 µM.
`CCCCCCCCCC(O)(P(=O)(O)O)P(=O)(O)O`: in the series with KB, the CC50 is no less than 892 µM. Besides, the IC50 in the series with Dictyostelium discoideum was 10 µM.
For `O=P(O)(O)C(O)(c1cccc(-c2ccccc2)c1)P(=O)(O)O`, in the series on TcHK, the selectivity ratio came out at 23. Also, the CC50 with KB is 797 µM. The values for the IC50 in the series on Dictyostelium discoideum and on Hexokinase were 103 µM and 34.7 µM, respectively.
As to `O=P(O)(O)C(O)(CC12CC3CC(CC(C3)C1)C2)P(=O)(O)O`, at Hexokinase, the IC50 was no less than 300 µM.
As to `O=P(O)(O)C(O)(Cc1cccnc1)P(=O)(O)O` [RISEDRONIC ACID], the CC50 in the series on KB amounted to 822 µM. Also, the IC50 against Hexokinase was no less than 300 µM.
For the compound `C[C@H](NC(P(=O)(O)O)P(=O)(O)O)c1cccc2ccccc12`, the figures for the IC50 with Dictyostelium discoideum and against Hexokinase were 7 µM and no less than 300 µM, respectively.
For `O=P(O)(O)C(Nc1ccc(F)c(-c2ccccc2)c1)P(=O)(O)O`, 3.63 µM corresponded to half-maximal inhibition against Hexokinase (IC50).
The same measure, in the same setting: the same measure for `O=P(O)(O)CNc1cccc(-c2ccccc2)c1`: no less than 300 µM.
For `CN(CCOc1ccccc1)CCC(O)(P(=O)(O)O)P(=O)(O)O`, in the series on KB, the CC50 worked out at 311 µM. Further, the IC50 with Dictyostelium discoideum is 2 µM; at Hexokinase, no less than 300 µM.
At Hexokinase, `O=c1ccc(-c2cccc(CC(O)(P(=O)(O)O)P(=O)(O)O)c2)c[nH]1` came in with an IC50 of no less than 300 µM.
As to `O=P(O)(O)C(Nc1cccc(-c2ccc(O)nc2)c1)P(=O)(O)O`, on Hexokinase, the half-maximal inhibitory concentration (IC50) was no less than 300 µM.
In the case of `CCn1c2ccccc2c2cc(NC(P(=O)(O)O)P(=O)(O)O)ccc21`, the CC50 in the series on KB worked out at 698 µM. In addition, the IC50 is 2050 µM in the series on Dictyostelium discoideum, 0.81 µM at Hexokinase and 2.2 µM with Trypanosoma cruzi.
At Hexokinase, `O=P(O)(O)C(CN[C@@H](CO)c1ccccc1)P(=O)(O)O` registered an IC50 of no less than 300 µM.
Regarding `CCCNC(P(=O)(O)O)P(=O)(O)O` [(PROPYLAMINO)METHYLENEDIPHOSPHONIC ACID], the selectivity ratio in the series with TcHK (setting [1]) was no more than 1.5. The CC50 with KB was 457 µM. The IC50 is 4 µM in the series on Dictyostelium discoideum and no less than 300 µM at Hexokinase.
Take `Cc1cccnc1NC(P(=O)(O)O)P(=O)(O)O`: in the series on KB, the CC50 turned out to be 840 µM. Besides, the IC50 in the series on Dictyostelium discoideum was 3 µM; against Hexokinase, 45.7 µM.
`CC1CCN(C(P(=O)(O)O)P(=O)(O)O)CC1`: the selectivity ratio in the series on TcHK (setting [1]) is no more than 1.5. Further, in the series with KB, the CC50 amounted to 446 µM. Moreover, the IC50 is 2 µM with Dictyostelium discoideum and no less than 300 µM at Hexokinase.
On Hexokinase, `O=P(O)(O)C(Nc1ccc(Cl)cc1Cl)P(=O)(O)O` [2,4-DICHLOROPHENYLAMINOMETHYLENEBISPHOSPHONIC ACID] had an IC50 of no less than 300 µM.
`O=P(O)(O)C(O)(C[n+]1cccc(-c2ccccc2)c1)P(=O)(O)O`: the selectivity ratio with TcHK (setting [1]) was no more than 0.04. For the same compound, the CC50 in the series with KB stood at 12 µM. The IC50 was 3 µM in the series on Dictyostelium discoideum and no less than 300 µM at Hexokinase.
In the case of `O=P(O)(O)C(O)(Cn1cnc(-c2ccccc2)c1)P(=O)(O)O`, the IC50 worked out at 122 µM with Dictyostelium discoideum and 1.82 µM on Hexokinase.
Turning to `O=P(O)(O)C(O)(Cc1ccncc1)P(=O)(O)O`, the CC50 in the series with KB turned out to be 1040 µM. This compound also came in with a half-inhibitory concentration (IC50) against Hexokinase of 12.6 µM.
On to `CC(C)(C)c1cccc(NC(P(=O)(O)O)P(=O)(O)O)c1`, for which the values for the IC50 in the series with Dictyostelium discoideum and against Hexokinase were 75 µM and no less than 300 µM, respectively.
On to `CCCCN(CC)C(P(=O)(O)O)P(=O)(O)O` [(BUTYL(ETHYL)AMINO)METHYLENEDIPHOSPHONIC ACID], for which, in the series with KB, the CC50 is no less than 1060 µM. The values for the half-inhibitory concentration (IC50) in the series with Dictyostelium discoideum and at Hexokinase were 4 µM and no less than 300 µM, respectively.
As for `C[N+](C)=c1ccn(CC(O)(P(=O)(O)O)P(=O)(O)O)cc1`, the IC50 was 30 µM with Dictyostelium discoideum and no less than 300 µM against Hexokinase.
On to `O=P(O)(O)C(Nc1cccc(-c2ccc(F)c(F)c2)c1)P(=O)(O)O`, for which the selectivity ratio in the series with TcHK (setting [1]) is no less than 285. Also, in the series on KB, the CC50 is no less than 791 µM. The IC50 in the series with Dictyostelium discoideum was found to be 77 µM; against Hexokinase, 2.75 µM.
Consider `O=P(O)(O)C(NC1CC1)P(=O)(O)O` [(CYCLOPROPYLAMINO)METHYLENEDIPHOSPHONIC ACID], for which, in the series with TcHK (setting [1]), the selectivity ratio was no more than 0.8. In addition, the CC50 in the series with KB was 242 µM. The results for the IC50 with Dictyostelium discoideum and against Hexokinase were 30 µM and no less than 300 µM, respectively.
As to `O=P(O)(O)C(Nc1cccc(-c2ccccc2)c1)P(=O)(O)O`, in the series with KB, the CC50 was found to be 827 µM. The IC50 with Dictyostelium discoideum was 211 µM; against Hexokinase, 1.95 µM; in the series on Trypanosoma cruzi, 47 µM.
Take `COCc1cccc(NC(P(=O)(O)O)P(=O)(O)O)c1`: the selectivity ratio with TcHK was greater than 237. Further, the CC50 in the series on KB was no less than 964 µM. Also, the values for the IC50 in the series with Dictyostelium discoideum and at Hexokinase were 253 µM and 4.07 µM, respectively.
At Hexokinase, `CCOC(=O)C(Cc1cccc(-c2ccccc2)c1)P(=O)(O)O` (centres undefined) yielded an IC50 of no less than 300 µM.
As for `O=[N+]([O-])c1cccc(NC(P(=O)(O)O)P(=O)(O)O)c1` [(3-NITROPHENYLAMINO)METHYLENEDIPHOSPHONIC ACID], the selectivity ratio with TcHK (setting [1]) is no less than 266. Besides, the CC50 in the series on KB was no less than 635 µM. Also, the IC50 was 78 µM with Dictyostelium discoideum and 2.4 µM at Hexokinase.
As to `CCCCCCCc1ccc(NC(P(=O)(O)O)P(=O)(O)O)cc1`, the CC50 in the series with KB was determined as 211 µM. The IC50 with Dictyostelium discoideum came out at 10 µM; at Hexokinase it was 1.45 µM.
Turning to `Cc1cccc(Cc2ccc[n+](CC(O)(P(=O)(O)O)P(=O)(O)O)c2)c1`, the selectivity ratio in the series with TcHK (setting [1]) is no more than 2.4. Besides, in the series with KB, the CC50 is 728 µM. The IC50 in the series with Dictyostelium discoideum is 889 µM; against Hexokinase, no less than 300 µM.
Turning to `O=P(O)(O)C(O)(C[n+]1ccccc1)P(=O)(O)O`, the CC50 in the series with KB was no less than 1060 µM. The IC50 in the series on Dictyostelium discoideum was 3 µM; on Hexokinase, no less than 300 µM.
Regarding `O=P(O)(O)C(Nc1cccc(Br)c1)P(=O)(O)O`, the selectivity ratio in the series with TcHK is no less than 812. In addition, in the series with KB, the CC50 was no less than 771 µM. For the same compound, the IC50 in the series on Dictyostelium discoideum was 112 µM; at Hexokinase it was 0.95 µM.
For `O=P(O)(O)C(O)(Cn1cnc2ccccc21)P(=O)(O)O`, the figures for the IC50 with Dictyostelium discoideum and on Hexokinase were 2 µM and no less than 300 µM, respectively.
Take `O=P(O)(O)C(CNc1cccc(-c2ccccc2)c1)P(=O)(O)O`: the selectivity ratio in the series with TcHK (setting [1]) was no less than 162. Also, the CC50 in the series with KB was no less than 560 µM. Further, the IC50 with Dictyostelium discoideum worked out at 62 µM; on Hexokinase it was 3.47 µM.
In the case of `COc1ccc(NC(P(=O)(O)O)P(=O)(O)O)cn1`, the selectivity ratio in the series on TcHK (setting [1]) is no more than 1. Also, the CC50 in the series with KB came out at 302 µM. The half-maximal inhibitory concentration (IC50) was 52 µM with Dictyostelium discoideum and no less than 300 µM on Hexokinase.
For the compound `Cc1cc(-c2cccc(CC(O)(P(=O)(O)O)P(=O)(O)O)c2)c(F)cc1F`, the IC50 on Hexokinase was 2.29 µM.
Turning to `O=P(O)(O)C(Cc1cccc(-c2ccccc2)c1)S(=O)(=O)O` (centres undefined), on Hexokinase, the IC50 is no less than 300 µM.
